Source: ChEMBL document CHEMBL1136016, “Synthesis, biological activity, and molecular modeling investigation of new pyrazolo[4,3-e]-1,2,4-triazolo[1,5-c]pyrimidine derivatives as human A(3) adenosine receptor antagonists” (J Med Chem, 2002)
Values belong to the molecule of their own block, whether it stands above or below them.

Assays:
Adenosine receptor A2a [1] = target: T1, Adenosine receptor A2a (Homo sapiens, UniProt P29274); assay: Displacement of [3H]SCH-58261 from human Adenosine A2A receptor expressed in HEK293 cells; range 18-33; type: cell-based
T1 sequence (P29274 whole entry): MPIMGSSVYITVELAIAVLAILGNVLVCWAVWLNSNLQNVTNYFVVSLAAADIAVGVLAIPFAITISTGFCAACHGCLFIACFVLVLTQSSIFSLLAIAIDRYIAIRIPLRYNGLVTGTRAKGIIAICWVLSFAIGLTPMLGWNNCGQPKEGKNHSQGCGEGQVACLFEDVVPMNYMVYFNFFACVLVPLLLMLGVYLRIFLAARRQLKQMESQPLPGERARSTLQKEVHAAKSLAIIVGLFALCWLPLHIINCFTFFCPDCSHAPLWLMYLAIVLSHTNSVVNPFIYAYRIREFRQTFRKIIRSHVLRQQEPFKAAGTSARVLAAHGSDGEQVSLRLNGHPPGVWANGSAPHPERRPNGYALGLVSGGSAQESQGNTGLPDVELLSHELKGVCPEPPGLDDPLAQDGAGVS

Adenosine receptor A2b [2] = target: T2, Adenosine receptor A2b (Homo sapiens, UniProt P29275); assay: Displacement of [3H]DPCPX from human Adenosine A2B receptor expressed in HEK293 cells; range 127-203; type: cell-based
T2 sequence (P29275 whole entry): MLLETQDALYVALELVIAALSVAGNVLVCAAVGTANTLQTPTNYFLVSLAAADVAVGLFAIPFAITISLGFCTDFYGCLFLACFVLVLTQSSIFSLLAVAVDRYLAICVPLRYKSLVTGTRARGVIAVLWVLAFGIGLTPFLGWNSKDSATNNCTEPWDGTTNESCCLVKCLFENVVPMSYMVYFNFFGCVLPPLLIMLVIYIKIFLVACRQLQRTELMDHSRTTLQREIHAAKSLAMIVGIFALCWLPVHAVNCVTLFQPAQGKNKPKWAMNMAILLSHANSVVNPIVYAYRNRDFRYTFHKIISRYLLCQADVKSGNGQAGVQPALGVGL
Method in brief: (§1)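 HEK-293 membranes expressing the human receptor were incubated 60 min at 25 °C. Six to eight test concentrations were used. Nonspecific binding was set with NECA. n = 3-6.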

Adenosine receptor A3 [3] = target: T3, Adenosine receptor A3 (Homo sapiens, UniProt P0DMS8); assay: biochemical
T3 sequence (P0DMS8 whole entry): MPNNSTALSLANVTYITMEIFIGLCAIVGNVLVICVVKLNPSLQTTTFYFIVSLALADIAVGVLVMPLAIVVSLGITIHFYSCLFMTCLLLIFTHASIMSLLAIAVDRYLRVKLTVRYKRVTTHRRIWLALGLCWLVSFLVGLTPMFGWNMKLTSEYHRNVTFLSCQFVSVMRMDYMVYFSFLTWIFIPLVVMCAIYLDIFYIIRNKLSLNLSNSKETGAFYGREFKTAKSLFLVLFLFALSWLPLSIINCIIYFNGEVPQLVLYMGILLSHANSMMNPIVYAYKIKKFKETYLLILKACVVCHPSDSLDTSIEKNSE

[4] = target: Adenosine receptors; A1 & A3 (Homo sapiens) (UniProt P30542+P0DMS8); assay: Selectivity ratio (hA1/hA3); type: protein assay
Adenosine receptor A1 [5] = target: T4, Adenosine receptor A1 (Homo sapiens, UniProt P30542); assay: Displacement of [3H]DPCPX from human Adenosine A1 receptor expressed in CHO cells; range 210-376; type: cell-based
T4 sequence (P30542 whole entry): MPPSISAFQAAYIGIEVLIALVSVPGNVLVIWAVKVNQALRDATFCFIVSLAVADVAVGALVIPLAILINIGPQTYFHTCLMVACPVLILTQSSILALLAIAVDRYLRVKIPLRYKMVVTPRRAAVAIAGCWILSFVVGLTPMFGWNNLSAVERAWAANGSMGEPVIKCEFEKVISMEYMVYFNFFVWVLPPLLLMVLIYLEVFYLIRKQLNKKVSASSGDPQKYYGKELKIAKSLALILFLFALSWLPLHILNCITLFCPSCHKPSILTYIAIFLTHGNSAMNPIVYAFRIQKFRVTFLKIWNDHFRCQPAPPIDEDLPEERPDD

[6] = target: Adenosine receptors; A2b & A3 (Homo sapiens) (UniProt P29275+P0DMS8); assay: Selectivity ratio (h2B/hA3); type: protein assay
Adenosine receptor A2b [7] = target: T2, Adenosine receptor A2b; assay: Displacement of [3H]DPCPX from human Adenosine A2B receptor expressed in HEK293 cells; range 244-373; type: cell-based; method in brief: as §1
Adenosine receptor A2a [8] = target: T1, Adenosine receptor A2a; assay: Displacement of [3H]SCH-58261 from human Adenosine A2A receptor expressed in HEK293 cells; range 93-130; type: cell-based
Adenosine receptor A3 [9] = target: T3, Adenosine receptor A3; assay: Inhibition of IB-MECA agonist-mediated cAMP production in CHO cell membranes expressing human Adenosine A3 receptor; range 2.7-7.8; type: functional, cell-based
Adenosine receptor A1 [10] = target: T4, Adenosine receptor A1; assay: Displacement of [3H]DPCPX from human Adenosine A1 receptor expressed in CHO cells; range 601-888; type: cell-based
Method in brief: (§2)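 Human recombinant A1 receptor in CHO cell membranes, resuspended in 50 mM Tris HCl pH 7.4. Displacement run 120 min at 25 °C with 1 nM [3H]DPCPX, 50 µg protein per assay, and at least six to eight test concentrations. Nonspecific binding defined with CHA. Bound and free separated on glass-fiber filters; filter radioactivity counted. n = 3-6.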

Adenosine receptor A3 [11] = target: T3, Adenosine receptor A3; assay: biochemical; remark: listed apart in the source
Adenosine receptor A2a [12] = target: T1, Adenosine receptor A2a; assay: Displacement of [3H]SCH-58261 from human Adenosine A2A receptor expressed in HEK293 cells; range 402-608; type: cell-based
Adenosine receptor A2b [13] = target: T2, Adenosine receptor A2b; assay: Displacement of [3H]DPCPX from human Adenosine A2B receptor expressed in HEK293 cells; range 26-45; type: cell-based
Method in brief: (§3)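 Membranes from HEK-293 cells with human recombinant A2B receptor. Incubation 60 min at 25 °C in 50 mM Tris HCl, 10 mM MgCl2, 1 mM EDTA, 0.1 mM benzamidine, pH 7.4, with 2 IU/mL adenosine deaminase and 40 nM [3H]DPCPX. At least six to eight test concentrations. Nonspecific binding defined with NECA. n = 3-6.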

Adenosine receptor A3 [14] = target: T3, Adenosine receptor A3; assay: biochemical; remark: listed apart in the source
Adenosine receptor A1 [15] = target: T4, Adenosine receptor A1; assay: Displacement of [3H]DPCPX from human Adenosine A1 receptor expressed in CHO cells; range 598-838; type: cell-based
Adenosine receptor A2b [16] = target: T2, Adenosine receptor A2b; assay: Displacement of [3H]-DPCPX from human Adenosine A2B receptor expressed in HEK293 cells; range 125-218; type: cell-based; method in brief: as §1
Adenosine receptor A2a [17] = target: T1, Adenosine receptor A2a; assay: Displacement of [3H]SCH-58261 from human Adenosine A2A receptor expressed in HEK293 cells; range 73-138; type: cell-based
Adenosine receptor A1 [18] = target: T4, Adenosine receptor A1; assay: Displacement of [3H]DPCPX from human Adenosine A1 receptor expressed in CHO cells; range 180-345; type: cell-based; method in brief: as §2
Adenosine receptor A3 [19] = target: T3, Adenosine receptor A3; assay: biochemical; remark: listed apart in the source
Adenosine receptor A3 [20] = target: T3, Adenosine receptor A3; assay: biochemical; remark: listed apart in the source
Adenosine receptor A1 [21] = target: T4, Adenosine receptor A1; assay: Displacement of [3H]DPCPX from human Adenosine A1 receptor expressed in CHO cells; range 330-486; type: cell-based
Adenosine receptor A2b [22] = target: T2, Adenosine receptor A2b; assay: Displacement of [3H]DPCPX from human Adenosine A2B receptor expressed in HEK293 cells; range 68-105; type: cell-based; method in brief: as §3
Adenosine receptor A2a [23] = target: T1, Adenosine receptor A2a; assay: Displacement of [3H]SCH-58261 from human Adenosine A2A receptor expressed in HEK293 cells; range 134-190; type: cell-based
Adenosine receptor A3 [24] = target: T3, Adenosine receptor A3; assay: Displacement of [3H]MRE3008-F20 from human Adenosine A3 receptor expressed in HEK cells; range 0.61-0.84; type: cell-based, HEK293
Adenosine receptor A2a [25] = target: T1, Adenosine receptor A2a; assay: Displacement of [3H]SCH-58261 from human Adenosine A2A receptor expressed in HEK293 cells; range 25-40; type: cell-based
Adenosine receptor A2b [26] = target: T2, Adenosine receptor A2b; assay: Displacement of [3H]DPCPX from human Adenosine A2B receptor expressed in HEK293 cells; range 105-170; type: cell-based
Method in brief: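 Competition binding on membranes of HEK-293 cells carrying recombinant human A2B receptor. Incubation 60 min at 25 °C in 50 mM Tris HCl pH 7.4 with 10 mM MgCl2, 1 mM EDTA, 0.1 mM benzamidine and 2 IU/mL adenosine deaminase. Radioligand 40 nM [3H]DPCPX, at least six to eight test concentrations. NECA defined nonspecific binding. Bound ligand separated on glass-fibre filters and counted; n = 3-6.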

Adenosine receptor A1 [27] = target: T4, Adenosine receptor A1; assay: Displacement of [3H]DPCPX from human Adenosine A1 receptor expressed in CHO cells; range 264-463; type: cell-based
Method in brief: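 Competition binding on membranes of CHO cells stably expressing human A1 receptor, resuspended in 50 mM Tris HCl pH 7.4. Incubation 120 min at 25 °C with 1 nM [3H]DPCPX, 50 µg protein per assay and at least six to eight test concentrations. CHA defined nonspecific binding. Bound ligand separated on glass-fibre filters and counted; n = 3-6.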

SMILES: CCCCn1cc2c(nc(NC(=O)Nc3ccc(Cl)c(Cl)c3)n3nc(-c4ccco4)nc23)n1
Ki (Adenosine receptor A2a [12]): 495 nM
Ki (Adenosine receptor A2b [13]): 34 nM
Ratio [4]: 191
Ki (Adenosine receptor A3 [14]): 3.7 nM
Ratio [6]: 9.19
Ki (Adenosine receptor A1 [15]): 708 nM

SMILES: CCCn1cc2c(nc(NC(=O)Nc3ccccc3OC)n3nc(-c4ccco4)nc23)n1
Ki (Adenosine receptor A2b [16]): 165 nM
Ki (Adenosine receptor A2a [17]): 100 nM
Ratio [4]: 735
Ki (Adenosine receptor A1 [18]): 250 nM
Ratio [6]: 485
Ki (Adenosine receptor A3 [19]): 0.34 nM

SMILES: CCn1cc2c(nc(NC(=O)Nc3ccc(Cl)cc3)n3nc(-c4ccco4)nc23)n1
Ki (Adenosine receptor A3 [20]): 0.2 nM
Ki (Adenosine receptor A1 [21]): 400 nM
Ki (Adenosine receptor A2b [22]): 85 nM
Ratio [4]: 2000
Ratio [6]: 425
Ki (Adenosine receptor A2a [23]): 160 nM

SMILES: CCCCn1cc2c(nc(NC(=O)Nc3ccc(C(F)(F)F)cc3)n3nc(-c4ccco4)nc23)n1
Ki (Adenosine receptor A3 [24]): 0.72 nM
Ki (Adenosine receptor A2a [25]): 31 nM
Ki (Adenosine receptor A2b [26]): 130 nM
Ki (Adenosine receptor A1 [27]): 350 nM
Ratio [4]: 486
Ratio [6]: 181

Next, values leading:

Ki (Adenosine receptor A2a [1]): 24 nM
Ki (Adenosine receptor A2b [2]): 161 nM
Ki (Adenosine receptor A3 [3]): 0.21 nM
Ratio [4]: 1340
Ki (Adenosine receptor A1 [5]): 281 nM
Ratio [6]: 767
SMILES: CCCCn1cc2c(nc(NC(=O)Nc3ccc(C)cc3)n3nc(-c4ccco4)nc23)n1

Ki (Adenosine receptor A2b [7]): 302 nM
Ki (Adenosine receptor A2a [8]): 110 nM
Ratio [4]: 2360
IC50 (Adenosine receptor A3 [9]): 4.6 nM
Ratio [6]: 974
Ki (Adenosine receptor A1 [10]): 731 nM
Ki (Adenosine receptor A3 [11]): 0.31 nM
SMILES: Cc1ccc(NC(=O)Nc2nc3nn(C)cc3c3nc(-c4ccco4)nn23)cc1
